# Compounds with a hit are over-represented: about 5.9% of the library has one in this group of screens.
# Pf Dd2 growth – inhibitors of Plasmodium falciparum Dd2 growth. P. falciparum Dd2 growth, SYBR Green, 72 h; hits give low values. activity change, % at 10 µM. hit rate 2.3% among 94,000; in the data active = activity change below about -80%; inconclusive = no clear call, values can overlap the other calls
# T cruzi growth-1 – inhibitors of T. cruzi proliferation; T. cruzi beta-gal in NIH3T3, GalScreen luminescence, 90 h; inhibition, % at 8.34 µM; hit rate 5.9% among 77,000;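 active = mean inhibition above about 93%, with at least 55% of replicates each passing it, limit read from the data, passing the limit was not always enough; inconclusive = only one of those two conditions holds; inactive = neither condition holds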
# IDH1 R132H inh – inhibitors of human IDH1 R132H. AID 624101. inhibition, % at 10 µM. IDH1 R132H reductase, diaphorase/resazurin fluorescence, 60 min. hit rate 0.18% among 70,000. O75874; in the data active = inhibition above about 34%; inconclusive = no clear call, values can overlap the other calls; inactive = below about 11%;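 also: 0% = DMSO and 100% = no enzyme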
# Target sequence (O75874 whole entry R132H): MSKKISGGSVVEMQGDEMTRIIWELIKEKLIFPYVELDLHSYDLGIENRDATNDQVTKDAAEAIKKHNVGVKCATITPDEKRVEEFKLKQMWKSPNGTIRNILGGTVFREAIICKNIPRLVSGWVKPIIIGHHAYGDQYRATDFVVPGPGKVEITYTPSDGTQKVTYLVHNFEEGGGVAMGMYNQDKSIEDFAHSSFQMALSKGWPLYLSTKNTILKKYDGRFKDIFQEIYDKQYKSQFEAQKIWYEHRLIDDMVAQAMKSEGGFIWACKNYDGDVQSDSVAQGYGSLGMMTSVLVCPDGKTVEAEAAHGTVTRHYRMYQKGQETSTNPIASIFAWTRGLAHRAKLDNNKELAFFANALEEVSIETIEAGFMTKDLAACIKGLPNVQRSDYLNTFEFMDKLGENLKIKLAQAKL
# GASC1 inh – KDM4C (human) demethylase inhibition; GST-KDM4C 2-372, H3K9me3 peptide, LANCE TR-FRET; inhibition, % at 12.5 µM; hit rate 0.15% among 96,000; AID 720574;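 active = mean replicate inhibition above about 25%, with at least 55% of replicates also reaching it, limit read from the data, passing the limit was not always enough; inconclusive = only one of those two conditions met; inactive = neither condition met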
#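 material = GST-tagged GASC-1 (JMJD2C) catalytic fragment, aa 2-372 | amount = enzyme final amount 10 nM | medium = HEPES buffer, pH 7.5, plus ascorbate | also added = H3K9me3 peptide substrate, Fe(II), 2-oxoglutarate | dosing = single dose | times = 30 min demethylation and 1 h detection at room temperature | detection = LANCE TR-FRET | read-out basis = Fall in 671/618 emission ratio as inhibition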
# T cruzi growth-2 – inhibitors of T. cruzi proliferation; inhibition, % at 8.35 µM; T. cruzi beta-gal in NIH3T3, GalScreen luminescence, 90 h; hit rate 72% among 5,600; shares compounds with T cruzi growth-1;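 active = mean replicate inhibition above about 95% and at least 55% of replicates individually reaching it, limit read from the data; inconclusive = only one of the two criteria is met; inactive = neither criterion is met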
# T cruzi growth-3 – blocks T. cruzi growth in NIH3T3 host cells; inhibition, % at 2.09 µM; shares compounds with T cruzi growth-1; T. cruzi beta-gal in NIH3T3, GalScreen luminescence, 90 h; hit rate 21% among 5,600;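 active = mean inhibition above about 95%, with at least 55% of replicates also reaching it, limit read from the data; inconclusive = meets just one of the two conditions; inactive = meets neither condition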;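 also: plate controls were neutral control median for no effect and positive control median for full effect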
# 3T3 cytotox – cytotoxicity in mouse NIH/3T3 fibroblasts. cytotoxicity (signal decrease), % at 8.35 µM. NIH/3T3 viability, CellTiter-Glo ATP luminescence, 90 h. hit rate 14% among 5,600. shares compounds with T cruzi growth-1;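 active = mean signal decrease across replicates above about 35% based on untreated-well scatter, with enough replicates individually passing, limit read from the data; inconclusive = no rule stated though some were filed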;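 also: 0% = median of neutral control wells and 100% = median of positive control wells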
# 3T3 cytotox 2 – cytotoxicity in mouse NIH/3T3 fibroblasts. hit rate 56% among 5,600. NIH/3T3 viability, CellTiter-Glo ATP luminescence, 90 h. shares compounds with T cruzi growth-1. AID 651744. inhibition, % at 24.9 µM;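 active = mean loss of cell viability signal at or above a set limit, and enough replicates individually reaching it; inconclusive = meets only the mean limit or only the replicate share; inactive = meets neither condition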;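 also: 0% = median of neutral control wells and 100% = median of positive control wells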
# * = called active by the depositor; ? = inconclusive; . = no result shown.
SMILES,Pf Dd2 growth,T cruzi growth-1,IDH1 R132H inh,GASC1 inh,T cruzi growth-2,T cruzi growth-3,3T3 cytotox,3T3 cytotox 2
C[C@H](CO)N1C[C@H](C)[C@@H](CN(C)Cc2ccccc2)Oc2cc(C3=CCCCC3)ccc2S1(=O)=O,-57,116*,0,0,100*,101*,45*,105*
Cc1cc(C)c(S(=O)(=O)N(C)CC(=O)Nc2cc([N+](=O)[O-])ccc2C)c(C)c1,.,.,0,.,.,.,.,.
O=C(Nc1ccccc1)N1CCCCN2[C@@H](CO)[C@@H](c3ccc(C#CC4CC4)cc3)[C@@H]2C1,-16,51,.,-1,.,.,.,.
COc1ccc(CN(C)C[C@@H]2OCCCC[C@@H](C)Oc3ccc(NS(=O)(=O)c4ccc(Cl)cc4)cc3C(=O)N([C@@H](C)CO)C[C@@H]2C)cc1,-35,?,2,0,?,58,30,107*
O=C(C[C@@H]1CC[C@@H]2[C@H](COC[C@H](O)CN2Cc2ccccc2)O1)N[C@@H]1CCN(Cc2ccccc2)C1,-19,77,.,2,.,.,.,.
Cc1ccccc1S(=O)(=O)N1CCCCN2[C@H](C1)[C@@H](c1ccc(-c3cccc(F)c3)cc1)[C@@H]2CO,5,?,.,-1,111*,65,29,73*
O=C(CSc1nc2ccc([N+](=O)[O-])cc2[nH]1)Nc1ccc2c(c1)OCCO2,.,.,1,.,.,.,.,.
CC(C)CC#Cc1cnc2c(c1)C(=O)N([C@H](C)CO)C[C@H](C)[C@H](CN(C)S(=O)(=O)c1cccs1)O2,-36,41,1,-4,.,.,.,.
COc1ccccc1C#Cc1ccc([C@@H]2[C@@H](C#N)N(C(=O)C3CC3)[C@H]2CO)cc1,-33,99*,.,-2,108*,86,-9,34*
CC(C(=O)NC1CCCCC1)N(c1ccc(Cl)cc1)S(C)(=O)=O (stereo unspecified),.,.,0,.,.,.,.,.
N#C[C@@H]1[C@@H](c2ccc(C#CC3(O)CCCC3)cc2)[C@@H](CO)N1C(=O)C1CCCCC1,9,97*,.,0,110*,84,23,?
C=CCn1c2ccccc2c2nnc(SCc3ccccc3F)nc21,.,.,0,.,.,.,.,.
COc1ccc(NC(=O)Nc2ccc3c(c2)[C@@H]2C[C@H](CC(=O)NCc4ccc5c(c4)OCO5)O[C@H](CO)[C@@H]2O3)cc1,-13,102*,0,-1,92,62,2,12
Cc1onc(-c2ccccc2Cl)c1C(=O)NCCc1ccc(S(N)(=O)=O)cc1,.,.,1,.,.,.,.,.
CC(=O)c1ccc(NC(=O)COc2ccccc2C(N)=O)cc1,.,.,0,.,.,.,.,.
Cc1cccc(S(=O)(=O)N2CC[C@@H]3[C@H](CO)N(C)c4ccc(Br)cc4[C@@H]32)c1,24,?,.,0,111*,31,24,-2
C[C@@H]1CCCCO[C@H](CN(C)Cc2ccc3c(c2)OCO3)[C@H](C)CN([C@H](C)CO)C(=O)c2cc(NC(=O)NC3CCCCC3)ccc2O1,.,107*,.,-1,108*,91,3,104*
CC(=O)N(C)C[C@H]1[C@H](c2ccccc2)[C@@H](CO)N1C(=O)C1CCC1,5,101*,.,-1,-42,21,-23,-8
Cc1ccc(S(=O)(=O)N(C)C[C@H]2OCCCC[C@@H](C)Oc3ccc(NS(=O)(=O)c4ccccc4)cc3C(=O)N([C@@H](C)CO)C[C@H]2C)cc1,-48,?,.,-2,109*,74,-6,-2
C[C@@H]1CN([C@@H](C)CO)C(=O)c2cc(NS(=O)(=O)c3ccc(Cl)cc3)ccc2O[C@@H]1CN(C)Cc1ccc(C(F)(F)F)cc1,8,126*,1,-4,96*,46,68*,104*
CC(C)CC#Cc1ccc([C@H]2[C@@H](CO)N3CCCCN(C(=O)Nc4ccccc4)C[C@H]23)cc1,-23,37,.,-1,.,.,.,.

# Screening data from PubChem.
